This is an account of results in ChEMBL document CHEMBL1143844, “Biochemical studies on the mechanism of human immunodeficiency virus type 1 reverse transcriptase resistance to 1-(beta-D-dioxolane)thymine triphosphate” (Antimicrob Agents Chemother, 2007).

pIC50, pKi: −log10 of the molar value.

A short description of experiment [1]: (§1) Activity of HIV1 reverse transcriptase 41L/67N/70R/215Y/219Q mutant in presence of 3.2 mM ATP by prA/odT assay. On the set-up: species or system Human immunodeficiency virus 1. In short, it runs like this:
(§2)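 Buffer: 50 mM HEPES pH 7.3, 10 mM MgCl2, 0.5% Triton X-100, 0.1 mg/ml BSA. Incubation 180 min at 33°C. Product detected with AP-conjugated anti-BrdU at 405 nm. […] Ki from four inhibitor levels. At least two experiments in duplicate.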

A short description of experiment [2]: (§3) Activity of HIV1 reverse transcriptase wild type HXB2(b) in presence of 3.2 mM ATP by prA/odT assay. On the set-up: species or system Human immunodeficiency virus 1. In short, it runs like this:
(§4)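 Buffer is HEPES 50 mM pH 7.3 with MgCl2 10 mM, Triton X-100 0.5% and BSA 0.1 mg/ml. RT 4–12 pM/well, 33°C for 180 min, no NaOH step. Km obtained as the mean of at least two runs done in duplicate.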

Experiment [3] can be described thus: Inhibition of HIV1 reverse transcriptase wild type HXB2(a) by heteropolymeric DNA polymerase assay. On the set-up: species or system Human immunodeficiency virus 1. In short, it runs like this:
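Heteropolymeric assay without ATP: plate-bound 18-mer DNA primer (~110 nM) with 50-mer 5′-A12-(GTCA)5 template (190 nM). dATP, dGTP, dCTP and BrdUTP at 1.0 μM each, in HEPES 50 mM pH 7.3, MgCl2 10 mM. RT 30–100 pM, 33°C for 180 min, then NaOH dehybridization and anti-BrdU-AP tracer read at 405 nm. IC50 from seven triphosphate concentrations; two to four runs in duplicate.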

Experiment [4] is described as follows: Activity of HIV1 reverse transcriptase 41L/69S-SG/210W/215Y mutant in presence of 3.2 mM ATP by prA/odT assay.
Experiment [5] is described as follows: (§5) Activity of HIV1 reverse transcriptase 41L/67N/70R/210W/215Y mutant in presence of 3.2 mM ATP by prA/odT assay. Also noted: species or system Human immunodeficiency virus 1. In outline: as §2
Experiment [6] deals with Human immunodeficiency virus 1. The description is as §1. In outline: as §2
Experiment [7] addresses HIV1 RT 41L/69S-SG/210W/215Y mutant (HIV-1). As to the kind of experiment: Inhibition of HIV1 reverse transcriptase 41L/69S-SG/210W/215Y mutant in presence of 3.2 mM ATP by prA/odT assay.
The subject of experiment [8] is Human immunodeficiency virus 1. The experiment is described as §3. In short, it runs like this:
as §4

Experiment [9] concerns Human immunodeficiency virus 1. As to the kind of experiment: Activity of HIV1 reverse transcriptase wild type HXB2(a) in presence of 3.2 mM ATP by prA/odT assay. In outline: as §4
For experiment [10], the system named is Human immunodeficiency virus 1. As to the kind of experiment: Activity of HIV1 reverse transcriptase 41L/69S-SG/210W/215Y mutant in presence of 3.2 mM ATP by prA/odT assay.
For experiment [11], the system named is Human immunodeficiency virus 1. The description is as §5. In outline: as §2

As for `Cc1cn([C@H]2C[C@H](N=[N+]=[N-])[C@@H](COP(=O)(O)OP(=O)(O)OP(=O)(O)O)O2)c(=O)[nH]c1=O` [ZIDOVUDINE TRIPHOSPHATE], the Michaelis-Menten constant (Km) (as a rule, the substrate concentration at which the rate is half of its maximum) turned out to be 0.49 µM in experiment [1], 0.29 µM in experiment [2], 0.53 µM in experiment [4] and 0.43 µM in experiment [5]. Further, in [3], the pIC50 (in general, the negative decadic logarithm of the IC50, by convention in mol/L) is 6.74.
Regarding `C[C@H](Cn1cnc2c(N)ncnc21)OCP(=O)(O)OP(=O)(O)OP(=O)(O)O`, the pIC50 in experiment [3] is 5.80.
`Cc1cn([C@H]2CO[C@@H](COP(=O)(O)OP(=O)(O)OP(=O)(O)O)O2)c(=O)[nH]c1=O`: the Km worked out at 0.42 µM in [6]; 0.24 µM in experiment [8]; 0.32 µM in experiment [9]; 0.5 µM in experiment [10]; 0.51 µM in experiment [11]. In experiment [7], the pKi (as a rule, −log10 of the Ki, conventionally taken in molar units) was 7.23.
